Results gathered from unrelated publications.
Each line is one published result; the experiments were not run side by side.
Sample: plasma

Compound	host	route	dose	notes	endpoint	value
CCOC(=O)C1=C(CN2CCC[C@@H]2C(=O)Nc2ccc(B(O)O)cc2)NC(c2nccs2)=N[C@H]1c1ccc(F)cc1Br	CD-1 mouse	intravenous	2 mg/kg		C0	2160 ng/mL
COc1ccc(N(Cc2csc(-c3ccccc3)n2)C(=O)CCCCCC(=O)NO)cc1	female Sprague-Dawley rat	oral	30 mg/kg		Tmax	1 h
C[C@H]1Oc2cc(cnc2N)-c2c(nn(C)c2C#N)CN(C)C(=O)c2ccc(F)cc21	male Sprague-Dawley rat	oral	10 mg/kg	single dose	Tmax	1.36 h
O=C1CCC(N2Cc3cc(CO)c(F)cc3C2=O)C(=O)N1 (centres unmarked)	male CD-1 mouse	intravenous	1 mg/kg		C0	2190 ng/mL
COc1cc(-c2cc(C(C)=O)n3ccccc23)c(OC)cc1Cn1ccnc1	male Sprague-Dawley rat	intravenous	5 mg/kg		Tmax	0.016 h
C=CCn1c(=O)c2cnc(Nc3ccc(N4CCN(C)CC4)cc3)nc2n1-c1ccc2c(n1)[C@@](O)(CC)CC2	dog	oral	10 mg/kg		Cmax	2100 nM
Cc1ncsc1-c1ccc([C@H](C)NC(=O)[C@@H]2C[C@@H](O)CN2C(=O)[C@@H](NC(=O)CCc2ccc(C#Cc3ccc(C(=O)NCCCn4cc(-c5ccc6c(c5)CCN6C(=O)Cc5cccc(OC(F)(F)F)c5)c5c(N)ncnc54)cc3)cn2)C(C)(C)C)cc1	male C57BL/6 mouse	intravenous	1 mg/kg		clearance	2.5 mL/min/kg
NCc1ccc(-c2nn(Cc3ccccc3)c3ccccc23)o1	male CD-1 mouse	intravenous	5 mg/kg		C0	1520 ng/mL
Cc1ccc(OCC(=O)N[C@@H](Cc2c[nH]c3ccccc23)C(=O)OC(C)C)cc1	male Sprague-Dawley mouse	oral	20 mg/kg		clearance	32.3 mL/min/kg
CN(C)C(=O)c1cc2cnc(Nc3ccc(-c4ccc5c(=O)cc(N6CCOCC6)oc5c4)cc3)nc2n1C1CCCC1.Cl	BALB/c mouse	oral	20 mg/kg		CL/F	43.3 mL/min/kg
NCc1cc2c(cc1F)C(=O)N(C1CCC(=O)NC1=O)C2 (centres unmarked)	male CD-1 mouse	intravenous	1 mg/kg		C0	2000 ng/mL
OCc1ccc(-c2nn(Cc3ccccc3)c3ccccc23)o1	male CD-1 mouse	intravenous	5 mg/kg		C0	5100 ng/mL
Cc1ncsc1-c1ccc([C@H](CC(=O)N2CCN(c3ccc(C#Cc4ccc(C(=O)N5CCC(n6cc(-c7ccc8c(c7)CCN8C(=O)Cc7cccc(OC(F)(F)F)c7)c7c(N)ncnc76)CC5)cc4)cn3)CC2)NC(=O)[C@@H]2C[C@@H](O)CN2C(=O)[C@@H](NC(=O)C2(F)CC2)C(C)(C)C)cc1	male C57BL/6 mouse	intravenous	1 mg/kg		clearance	2.3 mL/min/kg
OCc1nc2ccc(NCc3ccc(C(F)(F)F)cc3)cc2[nH]1	male BALB/c mouse	intravenous	1 mg/kg		CL/F	61.7 mL/min/kg
